Measured values from ChEMBL document CHEMBL4020761, “Exploration of pyrrole derivatives to find an effective potassium-competitive acid blocker with moderately long-lasting suppression of gastric acid secretion” (Bioorg Med Chem, 2017).
The source made the active and inactive calls. No cut-off for these calls is given here.

What was measured:
[1] = Inhibition of H+/K+-ATPase in porcine stomach gastric mucosal microsomes assessed as reduction in inorganic phosphate production using ATP as substrate preincubated for 30 mins followed by ATP addition in presence of KCl at pH 6.5 by malachite green reagent based colorimetric assay; parameters: species or system Sus scrofa
Rattus norvegicus [2] = assay: Inhibition of histamine-induced acid secretion in Jcl:Sprague-Dawley rat gastric at 1 mg/kg, iv pretreated for 3 mins after pylorus ligation followed by histamine.2HCl treatment measured after 3 hrs by titration method relative to control; type: functional
In short: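 Anesthetized rats dosed iv at 1 mg/kg. Total acid output over 3 h after histamine injection compared with vehicle-treated rats.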

hERG (KCNH2) = hERG (KCNH2) (Homo sapiens, UniProt Q12809); assay: Inhibition of human ERG expressed in HEK cells at 10 uM at -75 mV holding potential by Whole-cell voltage clamp assay relative to control; type: cell-based; conditions: HEK cells expressing human ERG
[3] = Lipophilicity, log D of the compound at pH 7.4 by HPLC analysis; type: physicochemical; conditions: buffer
In short: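 At pH 7.4, log D derived from HPLC retention time relative to standard compounds.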

[4] = Cytotoxicity against human HepG2 cells assessed as cellular ATP level at 100 uM after 1 day by ATPLite assay relative to control; type: cell-based; conditions: read-out: Activity
[5] = Plasma concentration in Sprague-Dawley rat at 0.2 mg/kg, iv administered as cassette dose after 10 mins by LC-MS/MS analysis; type: ADME, organism-based
In short: (§1)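 Fasted male Sprague-Dawley rats given compounds iv by cassette dosing at 0.2 mg/kg (as free base). Plasma and stomach sampled at 10 min, 1, 4 and 24 h. Plasma and 20% stomach homogenate in saline deproteinized with acetonitrile containing internal standard, then LC/MS/MS. AUC calculated for plasma and stomach. Values are averages of three rats.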

[6] = Drug uptake in Sprague-Dawley rat stomach at 0.2 mg/kg, iv administered as cassette dose after 10 mins by LC-MS/MS analysis; type: ADME, organism-based; conditions: read-out: Drug uptake; in short: as §1
[7] = Plasma concentration in Sprague-Dawley rat at 0.2 mg/kg, iv administered as cassette dose after 1 hr by LC-MS/MS analysis; type: ADME, organism-based; in short: as §1
[8] = Drug uptake in Sprague-Dawley rat stomach at 0.2 mg/kg, iv administered as cassette dose after 1 hr by LC-MS/MS analysis; type: ADME, organism-based; conditions: read-out: Drug uptake; in short: as §1
[9] = Drug uptake in Sprague-Dawley rat stomach at 0.2 mg/kg, iv administered as cassette dose after 4 hrs by LC-MS/MS analysis; type: ADME, organism-based; conditions: read-out: Drug uptake; in short: as §1
[10] = Drug uptake in Sprague-Dawley rat stomach at 0.2 mg/kg, iv administered as cassette dose after 24 hrs by LC-MS/MS analysis; type: ADME, organism-based; conditions: read-out: Drug uptake; in short: as §1
[11] = AUC in Sprague-Dawley rat plasma at 0.2 mg/kg, iv administered as cassette dose by LC-MS/MS analysis; type: ADME, organism-based; in short: as §1
Stomach = assay: AUC in Sprague-Dawley rat stomach at 0.2 mg/kg, iv administered as cassette dose by LC-MS/MS analysis; type: ADME, organism-based; conditions: in vivo; in short: as §1
CYP3A4 = CYP3A4 (Homo sapiens, UniProt P08684); assay: Inhibition of CYP3A4 (unknown origin) expressed in insect cells at 10 uM using testosterone as substrate after 15 mins by HPLC analysis relative to control; type: ADME; conditions: recombinant CYP3A4 expressed in insect cells, probe testosterone
In short: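 Testosterone substrate at 100 μmol/L with 10 nmol/L insect-cell-expressed CYP3A4 and 10 μmol/L test compound, incubated 15 min at 37 °C. 6β-hydroxytestosterone quantified by HPLC with UV detection.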

Rattus norvegicus [12] = assay: Inhibition of histamine-induced acid secretion in Jcl:Sprague-Dawley rat assessed as pH of gastric perfusate at 1 mg/kg, iv pretreated for 3 mins after pylorus ligation followed by histamine.2HCl treatment measured after 3 hrs by glass electrode method (reference value: 2); type: functional
Rattus norvegicus [13] = assay: Inhibition of histamine-induced acid secretion in Jcl:Sprague-Dawley rat assessed as increase in pH of gastric perfusate at 1 mg/kg, iv pretreated for 3 mins after pylorus ligation followed by histamine.2HCl treatment measured after 180 to 300 mins by glass electrode method; type: functional, organism-based
Rattus norvegicus [14] = assay: Inhibition of histamine-induced acid secretion in Jcl:Sprague-Dawley rat assessed as increase in pH of gastric perfusate at 1 mg/kg, iv pretreated for 3 mins after pylorus ligation followed by histamine.2HCl treatment measured after 3 hrs by glass electrode method; type: functional, organism-based

Sequence of hERG (KCNH2) (Q12809 whole entry): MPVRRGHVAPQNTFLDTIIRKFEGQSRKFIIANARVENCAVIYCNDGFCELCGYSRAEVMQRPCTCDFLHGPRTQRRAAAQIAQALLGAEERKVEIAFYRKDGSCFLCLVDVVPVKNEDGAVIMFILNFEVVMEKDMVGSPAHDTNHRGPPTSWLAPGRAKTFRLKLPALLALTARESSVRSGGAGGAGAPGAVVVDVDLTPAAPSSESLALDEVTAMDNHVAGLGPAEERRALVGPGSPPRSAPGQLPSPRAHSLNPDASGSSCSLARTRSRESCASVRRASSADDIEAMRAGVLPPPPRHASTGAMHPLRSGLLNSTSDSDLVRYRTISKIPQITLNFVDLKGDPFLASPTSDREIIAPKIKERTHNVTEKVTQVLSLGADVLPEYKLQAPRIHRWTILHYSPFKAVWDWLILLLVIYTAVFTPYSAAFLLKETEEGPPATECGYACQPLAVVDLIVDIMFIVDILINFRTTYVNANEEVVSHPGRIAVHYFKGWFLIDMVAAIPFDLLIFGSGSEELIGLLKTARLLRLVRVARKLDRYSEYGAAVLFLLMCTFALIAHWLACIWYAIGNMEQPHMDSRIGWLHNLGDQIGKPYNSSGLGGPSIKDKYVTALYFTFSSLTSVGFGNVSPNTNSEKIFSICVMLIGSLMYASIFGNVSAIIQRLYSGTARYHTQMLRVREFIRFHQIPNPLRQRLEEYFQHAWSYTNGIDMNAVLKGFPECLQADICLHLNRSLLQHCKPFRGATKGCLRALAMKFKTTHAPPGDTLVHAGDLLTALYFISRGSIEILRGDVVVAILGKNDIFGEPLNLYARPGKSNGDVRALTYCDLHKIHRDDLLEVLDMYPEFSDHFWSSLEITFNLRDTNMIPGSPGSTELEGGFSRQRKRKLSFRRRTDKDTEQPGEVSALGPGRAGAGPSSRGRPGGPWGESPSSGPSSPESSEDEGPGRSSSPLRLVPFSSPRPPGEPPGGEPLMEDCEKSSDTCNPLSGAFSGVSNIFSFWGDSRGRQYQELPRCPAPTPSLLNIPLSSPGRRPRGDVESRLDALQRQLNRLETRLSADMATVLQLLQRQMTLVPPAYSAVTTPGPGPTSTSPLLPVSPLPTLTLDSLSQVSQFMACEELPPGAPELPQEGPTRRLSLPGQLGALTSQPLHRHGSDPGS
Sequence of CYP3A4 (P08684 whole entry): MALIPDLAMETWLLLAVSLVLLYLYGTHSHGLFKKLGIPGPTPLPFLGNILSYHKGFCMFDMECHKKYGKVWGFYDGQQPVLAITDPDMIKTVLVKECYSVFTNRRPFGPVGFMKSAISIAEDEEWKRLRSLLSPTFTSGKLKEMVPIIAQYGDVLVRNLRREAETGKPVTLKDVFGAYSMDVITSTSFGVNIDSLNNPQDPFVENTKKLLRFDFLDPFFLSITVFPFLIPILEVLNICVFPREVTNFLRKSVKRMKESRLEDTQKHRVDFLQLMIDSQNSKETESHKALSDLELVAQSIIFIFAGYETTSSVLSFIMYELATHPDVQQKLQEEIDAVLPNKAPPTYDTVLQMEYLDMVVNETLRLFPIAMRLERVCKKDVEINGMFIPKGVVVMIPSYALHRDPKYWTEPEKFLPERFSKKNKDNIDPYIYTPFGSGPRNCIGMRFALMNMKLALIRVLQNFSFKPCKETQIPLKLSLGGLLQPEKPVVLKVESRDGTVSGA

SMILES | IC50 [1] | inhibition in vivo at 1 mg/kg (Rattus norvegicus [2]) | inhibition at 10 µM (hERG (KCNH2)) | logD [3] | viability at 24 h, 100 µM [4] | concentration at 10 min [5] | concentration at 10 min [6] | concentration at 1 h [7] | concentration at 1 h [8] | concentration at 4 h [9] | concentration at 24 h [10] | AUC [11] | AUC (Stomach) | inhibition at 0.25 h, 10 µM (CYP3A4) | pH (Rattus norvegicus [12]) | inhibition (Rattus norvegicus [13]) | inhibition (Rattus norvegicus [14])
CNCc1cn(S(=O)(=O)c2cncc(F)c2)c(-c2cccnc2F)c1F | 200 nM | 99% | 22.7% | 0.83 | 88.9% | 43 ng/mL | 330 ng/g | 8.3 ng/mL | 606 ng/g | 425 ng/g | 38.3 ng/g | 38 ng·h/mL | 6599 ng·h/g | 27% | >5 | inactive | 
CNCc1cn(S(=O)(=O)c2ccc(F)cn2)c(-c2cccnc2F)c1F | 100 nM | 87% |  | 0.42 | 86.5% | 25 ng/mL | 369 ng/g | 5 ng/mL | 526 ng/g | 347 ng/g |  | 22 ng·h/mL | 5179 ng·h/g | 21.7% |  |  | 
CNCc1cn(S(=O)(=O)c2ccoc2)c(-c2cccnc2F)c1F | 60 nM | 95% | 44.5% | 0.45 | 100% | 37.4 ng/mL | 635 ng/g | 11.5 ng/mL | 688 ng/g | 194 ng/g |  | 41 ng·h/mL | 3865 ng·h/g | 12.8% |  |  | 
CNCc1cc(-c2cccnc2F)n(S(=O)(=O)c2cccs2)c1 | 32 nM | 96% |  |  |  | 20.8 ng/mL | 522 ng/g | 8.8 ng/mL | 592 ng/g | 210 ng/g |  | 27 ng·h/mL | 3815 ng·h/g |  |  |  | 
CNCc1cn(S(=O)(=O)c2ncccc2C)c(-c2cccnc2F)c1F | 510 nM | 54% |  | 0.32 | 79.1% |  |  |  |  |  |  |  |  | 29% |  |  | 
CNCc1cn(S(=O)(=O)c2cncc(Cl)c2)c(-c2cccnc2F)c1F | 160 nM |  |  | 1.44 | 66.9% |  |  |  |  |  |  |  |  | 45.9% |  |  | 
CNCc1cn(S(=O)(=O)c2cnccc2C)c(-c2cccnc2F)c1F | 120 nM | 98% | 28.2% | 0.43 | 90.9% | 50.1 ng/mL | 360 ng/g | 8.4 ng/mL | 618 ng/g | 251 ng/g |  | 41 ng·h/mL | 4248 ng·h/g | 40% |  |  | 
CNCc1cn(S(=O)(=O)c2ccc(OC)cn2)c(-c2cccnc2F)c1F | 280 nM | 95% | 17.6% | 0.64 | 80% | 54.2 ng/mL | 624 ng/g | 13.1 ng/mL | 806 ng/g | 426 ng/g |  | 52 ng·h/mL | 6761 ng·h/g | 7.7% |  |  | 
CNCc1cn(S(=O)(=O)c2cccc(F)n2)c(-c2cccnc2F)c1F | 240 nM |  |  | 0.7 | 74% |  |  |  |  |  |  |  |  | 46% |  |  | 
CNCc1cc(-c2cccnc2F)n(S(=O)(=O)c2ccccn2)c1 | 120 nM | 81% |  |  |  |  |  |  |  |  |  |  |  | -9.7% |  |  | 
CNCc1cn(S(=O)(=O)c2cncc(C)c2)c(-c2cccnc2F)c1F | 140 nM | 87% |  | 0.61 | 86.9% |  |  |  |  |  |  |  |  | 49.7% |  |  | 
CNCc1cn(S(=O)(=O)c2cccc(C)n2)c(-c2cccnc2F)c1F | 210 nM | 91% | 13.9% | 0.71 | 83.8% | 41.7 ng/mL | 1080 ng/g | 10.3 ng/mL | 999 ng/g | 527 ng/g | 3.3 ng/g | 41 ng·h/mL | 8550 ng·h/g | 22.9% |  |  | 
CNCc1cn(S(=O)(=O)c2ccco2)c(-c2cccnc2F)c1F | 79 nM | 75% | 28.7% | 0.2 | 90.8% | 26.5 ng/mL | 592 ng/g | 6.5 ng/mL | 706 ng/g | 254 ng/g |  | 26 ng·h/mL | 4566 ng·h/g | 5.6% |  |  | 
CNCc1cn(S(=O)(=O)c2cccc(OC)n2)c(-c2cccnc2F)c1F | 150 nM | 98% | 82.3% | 1.03 | 69.8% | 43.5 ng/mL | 773 ng/g | 14.9 ng/mL | 1260 ng/g | 971 ng/g | 47.9 ng/g | 50 ng·h/mL | 14434 ng·h/g | 55.8% |  |  | Active
CNCc1cn(S(=O)(=O)c2cccs2)c(-c2cccnc2F)c1F | 72 nM | 98% | 56.1% | 0.54 | 77.5% | 36.6 ng/mL | 412 ng/g | 12.2 ng/mL | 955 ng/g | 827 ng/g | 17.4 ng/g | 42 ng·h/mL | 11717 ng·h/g | 20.5% |  |  | 
CNCc1cc(-c2cccnc2F)n(S(=O)(=O)c2ccsc2)c1 | 32 nM | 98% |  |  |  | 23.5 ng/mL | 407 ng/g | 8.9 ng/mL | 614 ng/g | 640 ng/g | 41.7 ng/g | 29 ng·h/mL | 9152 ng·h/g | 1.4% |  |  | 
CNCc1cn(S(=O)(=O)c2cccnc2Cl)c(-c2cccnc2F)c1F | 390 nM |  |  | 0.75 | 86.9% | 28 ng/mL | 539 ng/g | 10.1 ng/mL | 722 ng/g | 427 ng/g |  | 33 ng·h/mL | 6568 ng·h/g | 53.1% |  |  | 
CNCc1cn(S(=O)(=O)c2cccnc2)c(-c2cccnc2F)c1F | 49 nM | 98% |  |  |  | 51.5 ng/mL | 602 ng/g | 15 ng/mL | 752 ng/g | 629 ng/g | 130 ng/g | 54 ng·h/mL | 10277 ng·h/g | 14.4% |  |  | 
CNCc1cn(S(=O)(=O)c2cc(OC)ccn2)c(-c2cccnc2F)c1F | 140 nM | 95% | 38.7% | 0.51 | 84.5% | 37.2 ng/mL | 617 ng/g | 10.1 ng/mL | 773 ng/g | 268 ng/g | 8.8 ng/g | 38 ng·h/mL | 4964 ng·h/g | 19% |  |  | 
CNCc1cc(-c2cccnc2F)n(S(=O)(=O)c2cccnc2)c1 | 210 nM | 96% |  |  |  | 37.1 ng/mL | 420 ng/g | 8.4 ng/mL | 532 ng/g | 541 ng/g | 19.6 ng/g | 35 ng·h/mL | 7646 ng·h/g | 4.2% |  |  | 
